This note sets out measurements from ChEMBL document CHEMBL3576868 (J Med Chem, 2015).

SMILES strings stand for the structures. Where a chain is given by its changes, count along the chain named. pIC50: −log10 of the molar value. Activity calls are given as the source filed them. The calls are words filed in the database; no cut-off is given here.

For series [1], the target named is T1, Beta-N-acetyl-D-hexosaminidase-A/B (Homo sapiens, UniProt P07686+P06865).
T1 sequence (P07686 whole entry): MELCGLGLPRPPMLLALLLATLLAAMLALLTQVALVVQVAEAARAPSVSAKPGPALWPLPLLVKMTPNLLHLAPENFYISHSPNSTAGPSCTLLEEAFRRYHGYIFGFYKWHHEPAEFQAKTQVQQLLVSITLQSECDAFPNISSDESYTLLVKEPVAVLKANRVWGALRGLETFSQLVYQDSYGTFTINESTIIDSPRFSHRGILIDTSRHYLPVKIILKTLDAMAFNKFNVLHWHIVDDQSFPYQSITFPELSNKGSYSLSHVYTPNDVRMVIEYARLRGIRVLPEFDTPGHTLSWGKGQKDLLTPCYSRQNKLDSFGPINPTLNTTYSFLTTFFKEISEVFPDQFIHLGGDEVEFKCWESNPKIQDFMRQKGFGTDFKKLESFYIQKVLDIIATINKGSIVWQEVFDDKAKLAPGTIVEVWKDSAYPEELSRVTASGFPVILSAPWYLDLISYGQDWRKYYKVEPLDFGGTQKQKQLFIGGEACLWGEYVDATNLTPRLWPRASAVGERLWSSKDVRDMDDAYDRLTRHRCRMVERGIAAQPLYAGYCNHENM
T1 sequence (P06865 whole entry): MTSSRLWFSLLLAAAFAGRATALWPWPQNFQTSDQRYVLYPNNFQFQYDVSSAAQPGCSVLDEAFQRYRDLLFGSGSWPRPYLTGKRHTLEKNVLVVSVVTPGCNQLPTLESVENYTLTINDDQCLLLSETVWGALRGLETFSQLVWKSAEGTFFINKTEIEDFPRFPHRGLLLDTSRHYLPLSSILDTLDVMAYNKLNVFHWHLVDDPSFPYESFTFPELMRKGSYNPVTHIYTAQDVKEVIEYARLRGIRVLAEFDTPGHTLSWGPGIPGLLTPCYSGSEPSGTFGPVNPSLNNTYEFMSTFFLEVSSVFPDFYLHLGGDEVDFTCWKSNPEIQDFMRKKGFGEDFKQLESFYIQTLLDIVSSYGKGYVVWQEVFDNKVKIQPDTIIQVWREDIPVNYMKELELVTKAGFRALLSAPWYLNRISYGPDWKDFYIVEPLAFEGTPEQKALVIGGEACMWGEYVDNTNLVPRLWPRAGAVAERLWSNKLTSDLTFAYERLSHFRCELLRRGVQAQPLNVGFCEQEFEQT
The series is described as follows: Inhibition of human placental HexA using pNPGlcNAc substrate.

Series [2] has as its system T2, Beta-hexosaminidase subunit alpha (Homo sapiens), P06865 [G269S].
T2 sequence (whole entry): T1 sequence (P06865 whole entry) with G269S
Description: Chaperoning efficacy at HexA alpha G269S mutant in ATSD patient fibroblasts assessed as drug level causing maximum increase in enzyme activity using MUGS substrate incubated for 1 to 2 hrs by spectrofluorometry relative to control. A digest of the protocol:
(§1)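 G269S-homozygous ATSD patient fibroblasts plated at 70−90% confluence and treated 5 days with serially diluted compound in DMEM/10% FBS, DMSO held at 1%. After PBS washes, cells were lysed in McIlvaine buffer pH 4.5 with 0.4% Triton X-100 and 0.025% HSA at 4 °C for 30 min. Lysate was incubated with MUGS (1.6 mM) at 37 °C for 1−2 h and stopped with 0.1 M MAP pH 10.5. Fluorescence read at Ex 365/Em 450 nm. Activity expressed relative to mock (1% DMSO) cells; triplicates.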

The test system is the same in series [3]. The series is described as follows: Chaperoning efficacy at HexA alpha G269S mutant in ATSD patient fibroblasts assessed as maximum increase in enzyme activity using MUGS substrate incubated for 1 to 2 hrs by spectrofluorometry relative to control. A digest of the protocol:
as §1

Series [4] in a line: Toxicity against ATSD patient fibroblasts assessed as reduction in beta-galactosidase activity at. The format is cell-based. The conditions noted are these: human, fibroblast.
A short description of series [5]: Toxicity against ATSD patient fibroblasts assessed as reduction in beta-galactosidase activity at >400 uM. Type of series: cell-based. On the set-up: scale not given: the % may be the effect or the level left. The conditions noted are these: human, fibroblast.
Series [6] deals with T2, Beta-hexosaminidase subunit alpha (Homo sapiens), P06865 [G269S]. The series is described as follows: Chaperoning efficacy at HexA alpha G269S mutant in ATSD patient fibroblasts assessed as maximum increase in enzyme activity using MUGS substrate incubated for 1 to 2 hrs by spectrofluorometry relative to pyrimethamine.
The target in series [7] is T3, Dihydrofolate reductase (Homo sapiens) (UniProt P00374).
T3 sequence (whole entry): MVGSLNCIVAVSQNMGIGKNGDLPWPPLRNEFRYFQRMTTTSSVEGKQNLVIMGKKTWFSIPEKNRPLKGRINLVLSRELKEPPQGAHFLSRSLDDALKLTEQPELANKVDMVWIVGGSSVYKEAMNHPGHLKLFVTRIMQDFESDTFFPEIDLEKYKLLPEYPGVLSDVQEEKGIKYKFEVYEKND
Description: Inhibition of human DHFR.

The target of series [8] is Signal transducer and activator of transcription 3 (Homo sapiens) (UniProt P40763). The series is described as follows: Inhibition of STAT3 phosphorylation at 100 uM.
In series [9] the target is Beta-hexosaminidase subunit alpha (Homo sapiens, UniProt P06865, G269S). Description: Inhibition of HexA alpha G269S mutant in ATSD patient fibroblasts using MUG substrate incubated for 1 to 2 hrs at pH 4.5 by spectrofluorometry.
The nature of series [10]: Toxicity against ATSD patient fibroblasts assessed as reduction in beta-galactosidase activity at >200 uM. Type of series: cell-based. Conditions: human, fibroblast.

Sequence of Signal transducer and activator of transcription 3 (Homo sapiens) (P40763 whole entry): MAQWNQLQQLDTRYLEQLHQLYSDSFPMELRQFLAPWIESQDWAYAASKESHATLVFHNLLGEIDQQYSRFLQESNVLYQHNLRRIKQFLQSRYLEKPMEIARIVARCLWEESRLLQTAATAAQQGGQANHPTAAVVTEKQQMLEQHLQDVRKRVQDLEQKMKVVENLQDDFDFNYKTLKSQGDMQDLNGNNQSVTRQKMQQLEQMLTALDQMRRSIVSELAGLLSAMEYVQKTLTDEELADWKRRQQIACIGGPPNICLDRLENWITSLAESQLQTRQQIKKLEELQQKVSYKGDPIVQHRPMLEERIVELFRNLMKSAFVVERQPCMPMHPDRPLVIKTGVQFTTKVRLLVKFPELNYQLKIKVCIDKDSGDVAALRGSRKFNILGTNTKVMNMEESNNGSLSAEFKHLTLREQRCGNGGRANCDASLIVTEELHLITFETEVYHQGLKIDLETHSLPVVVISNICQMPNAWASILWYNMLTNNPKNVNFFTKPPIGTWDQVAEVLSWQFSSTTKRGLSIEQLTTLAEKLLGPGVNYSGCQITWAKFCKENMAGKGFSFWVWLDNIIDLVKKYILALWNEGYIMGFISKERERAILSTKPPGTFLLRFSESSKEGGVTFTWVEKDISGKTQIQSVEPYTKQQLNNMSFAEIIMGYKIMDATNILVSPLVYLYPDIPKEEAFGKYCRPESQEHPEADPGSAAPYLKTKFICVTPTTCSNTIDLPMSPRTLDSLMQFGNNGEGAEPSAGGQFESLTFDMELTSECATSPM

One may read the IC50 as the concentration that gives 50% inhibition. `CCc1nc(N)nc(N)c1-c1ccc(C)cc1`: the IC50 in [1] stood at 40 µM. For the same compound, the Activity was 30 µM in [2], “Toxic” in [4] and above 60% in series [5]. Also, the fold change (FC) in series [3] was determined as 1.7.

As for `CCc1nc(N)nc(N)c1-c1cc(C)cc(C)c1`, the Activity in series [2] is 100 µM; in series [6], 30%; in series [5] it was above 60%. Moreover, the fold change (FC) in series [3] stood at 2.5.

For the compound `CCc1nc(N)nc(N)c1-c1ccc(C(F)(F)F)cc1`, the Activity in [2] was 30 µM; in [4] it was “Toxic”; in series [5], above 60%. In addition, the fold change (FC) in [3] is 2.2.

Take `CCc1nc(N)nc(N)c1-c1cccc(C)c1`: the Activity in [2] was 100 µM; in series [6] it was 30%; in series [5], above 60%. The fold change (FC) in [3] is 2.9.

The compound `CC(C)c1nc(N)nc(N)c1-c1ccc(Cl)cc1` had an IC50 in [1] above 410 µM.

In turn, `CCc1nc(N)ncc1-c1ccc(C(F)(F)F)cc1` displayed a half-maximal inhibitory concentration (IC50) in series [1] above 400 µM.

For the compound `Cc1nc(N)nc(N)c1-c1ccc(Cl)cc1`, the IC50 in series [1] is above 560 µM.

Turning to `CCc1ncncc1-c1ccc(C(F)(F)F)cc1`, in series [1], the IC50 is above 940 µM.

In turn, `CCc1nc(N)[nH]c(=O)c1-c1ccc(Cl)cc1` registered an IC50 in [1] above 2100 µM.

In series [1], `NCc1nc(N)nc(N)c1-c1ccc(Cl)cc1` showed an IC50 of 180 µM.

Take `CCc1nc(N)nc(N)c1-c1ccc(OC)cc1`: in series [1], the IC50 was 18 µM. The Activity in series [2] was 30 µM; in series [4] it was “Toxic”; in series [5], above 60%. In series [3], the fold change (FC) is 2.

Regarding `CCc1nc(N)nc(N)c1-c1ccc(Cl)cc1` [PYRIMETHAMINE], the Activity was 30 µM in [2], “Toxic” in series [4] and above 60% in [5]. Also, in series [3], the fold change (FC) was found to be 2.1. For the same compound, the inhibition entry in series [7] and in series [8] was “Active” each time.

For the compound `CCc1nc(N)ncc1-c1ccc(Cl)cc1`, the half-maximal inhibitory concentration (IC50) in series [1] was above 400 µM.

For the compound `CCCc1nc(N)nc(N)c1-c1ccc(Cl)cc1`, the fold change (FC) in [3] came out at 1.5.

The compound `CCc1nc(N)nc(N)c1-c1ccccc1C` showed an IC50 in series [1] of 43 µM. Also, the Activity was 100 µM in [2], 30% in series [6] and above 60% in series [5]. Moreover, in [3], the fold change (FC) is 2.3.

For orientation: pIC50 means the negative decadic logarithm of the IC50, by convention in mol/L. Consider `CCc1nc(N)nc(N)c1-c1ccccc1`, for which, in series [9], the pIC50 was 4.57. Also, the fold change (FC) in series [3] came out at 2.7. For the same compound, the Activity in series [6] was 30%; in [10] it was “Toxic”; in series [5], “Non-toxic”. Moreover, in [7], the inhibition entry was “Active”.

In turn, `CCCCc1nc(N)nc(N)c1-c1ccc(Cl)cc1` had an IC50 in series [1] above 1400 µM.
